# Test results published in ChEMBL document CHEMBL2331463, “Probing functional diversity in pactamycin toward antibiotic, antitumor, and antiprotozoal activity” (Bioorg Med Chem, 2013).
# Assays:
# Plasmodium falciparum [1] = test: Antimalarial activity against Plasmodium falciparum 7G8 after 72 hrs by SYBR Green-based fluorescence assay; type: functional, organism-based; settings: 7G8, 72 h
# Outline: (§1)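 Drug stocks were made at 10 mM in sterile distilled water and serially diluted in culture medium. These were added in quadruplicate to asynchronous P. falciparum cultures at 0.2% parasitemia and 2% hematocrit, then incubated 72 h at 37 °C. Lysis buffer containing SYBR Green I was added, followed by 1 h at room temperature in the dark. Fluorescence was read at ex 497/em 520 nm, and IC50 was obtained by nonlinear regression of logistic dose-response curves.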
# Staphylococcus aureus = test: Antibacterial activity against Staphylococcus aureus ATCC 25923 after 20 hrs by broth microdilution method; type: functional; settings: ATCC 25923, 20 h
# Outline: (§2)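 MIC determined by standard broth microdilution following CLSI recommendations (document M07-A8).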
# HCT-116 = test: Cytotoxicity against human HCT116 cells; type: functional, cell-based
# [2] = Cytotoxicity against human MDA231 cells; type: functional, cell-based; settings: MDA-MB-231
# Enterococcus faecalis = test: Antibacterial activity against Enterococcus faecalis ATCC 29212 after 20 hrs by broth microdilution method; type: functional; settings: ATCC 29212, 20 h; outline: as §2
# Escherichia coli = test: Antibacterial activity against Escherichia coli ATCC 25922 after 20 hrs by broth microdilution method; type: functional; settings: ATCC 25922, 20 h; outline: as §2
# Klebsiella pneumoniae = test: Antibacterial activity against Klebsiella pneumoniae ATCC 700603 after 20 hrs by broth microdilution method; type: functional; settings: ATCC 700603, 20 h; outline: as §2
# PC-3 = test: Cytotoxicity against human PC3 cells; type: functional, cell-based; settings: for IC50: Homo sapiens, PC-3
# Pseudomonas aeruginosa = test: Antibacterial activity against Pseudomonas aeruginosa ATCC 27853 after 20 hrs by broth microdilution method; type: functional; settings: ATCC 27853, 20 h; outline: as §2
# Plasmodium falciparum [3] = test: Antimalarial activity against Plasmodium falciparum D6 after 72 hrs by SYBR Green-based fluorescence assay; type: functional, organism-based; settings: D6, 72 h; outline: as §1
# WI-38 = test: Cytotoxicity against human WI38 cells; type: functional, cell-based; settings: for IC50: Homo sapiens, WI-38
# Acinetobacter baumannii = test: Antibacterial activity against Acinetobacter baumannii clinical isolate after 20 hrs by broth microdilution method; type: functional; outline: as §2
# Plasmodium falciparum [4] = test: Antimalarial activity against Plasmodium falciparum Dd2 after 72 hrs by SYBR Green-based fluorescence assay; type: functional, organism-based; settings: Dd2, 72 h; outline: as §1
Compound,IC50 (Plasmodium falciparum [1]) [nM],MIC (Staphylococcus aureus) [µg/mL],MIC (Enterococcus faecalis) [µg/mL],MIC (Escherichia coli) [µg/mL],MIC (Klebsiella pneumoniae) [µg/mL],MIC (Pseudomonas aeruginosa) [µg/mL],IC50 (Plasmodium falciparum [3]) [nM],MIC (Acinetobacter baumannii) [µg/mL],IC50 (Plasmodium falciparum [4]) [nM],IC50 (HCT-116) [nM],IC50 [2] [nM],IC50 (PC-3) [nM],IC50 (WI-38) [nM],inhibition (INH) (PC-3) [%],inhibition (INH) (WI-38) [%]
CC(=O)c1cccc(N[C@H]2[C@H](N)[C@@](NC(=O)N3CCOCC3)([C@H](C)O)[C@@](C)(O)[C@@]2(O)CO)c1,> 2500,> 128,> 128,> 128,> 128,> 128,> 2500,> 128,> 2500,> 1000,> 1000,> 1000,> 1000,,
CCN(CC)C(=O)N[C@@]1([C@H](C)O)[C@@H](N)[C@H](Nc2cccc(C(C)=O)c2)[C@](O)(CO)[C@]1(C)O,42,4,128,> 128,> 128,> 128,29,> 128,40,230,440,400,> 1000,,
CC(=O)c1cccc(N[C@H]2[C@H](N)[C@]3(NC(=O)O[C@H]3C)[C@@](C)(O)[C@@]2(O)COC(=O)c2c(C)cccc2O)c1 [PACTAMYCATE],> 2500,> 128,> 128,> 128,> 128,> 128,> 2500,> 128,> 2500,> 1000,> 1000,> 1000,> 1000,,
CC(=O)c1cccc(N[C@H]2[C@H](N)[C@@](NC(=O)N3CCCCC3)([C@H](C)O)[C@@](C)(O)[C@@]2(O)CO)c1,1600,> 128,> 128,> 128,> 128,> 128,> 2500,> 128,2000,> 1000,> 1000,> 1000,> 1000,,
CC(=O)c1cccc(N[C@H]2[C@H](N)[C@]3(NC(=O)O[C@H]3C)[C@@](C)(O)[C@@]2(O)CO)c1,> 2500,> 128,> 128,> 128,> 128,> 128,> 2500,> 128,> 2500,> 1000,> 1000,> 1000,> 1000,,

# Stronger by IC50 (Plasmodium falciparum [1]), values ahead:
IC50 (Plasmodium falciparum [1]) [nM],MIC (Staphylococcus aureus) [µg/mL],MIC (Enterococcus faecalis) [µg/mL],MIC (Escherichia coli) [µg/mL],MIC (Klebsiella pneumoniae) [µg/mL],MIC (Pseudomonas aeruginosa) [µg/mL],IC50 (Plasmodium falciparum [3]) [nM],MIC (Acinetobacter baumannii) [µg/mL],IC50 (Plasmodium falciparum [4]) [nM],Compound,IC50 (HCT-116) [nM],IC50 [2] [nM],IC50 (PC-3) [nM],IC50 (WI-38) [nM],inhibition (INH) (PC-3) [%],inhibition (INH) (WI-38) [%]
19.8,16,> 128,64,> 128,> 128,13.7,128,11.5,COc1cccc(N[C@H]2[C@H](N)[C@@](NC(=O)N(C)C)([C@H](C)O)[C@@](C)(O)[C@@]2(O)CO)c1,390,> 1000,> 1000,> 1000,,
< 2.5,4,128,8,32,> 128,6.5,64,7.4,C[C@H](O)[C@]1(NC(=O)N(C)C)[C@@H](N)[C@H](Nc2cccc(F)c2)[C@](O)(CO)[C@]1(C)O,190,> 1000,> 1000,> 1000,35,34
10,8,128,64,128,> 128,9,> 128,9,CC(=O)c1cccc(N[C@H]2[C@H](N)[C@@](NC(=O)N3CCCC3)([C@H](C)O)[C@@](C)(O)[C@@]2(O)CO)c1,90,120,150,> 1000,,
2.5,0.12,128,16,32,128,< 2.5,16,< 2.5,CC(=O)c1cccc(N[C@H]2[C@H](N)[C@@](NC(=O)N(C)C)([C@H](C)O)[C@@](C)(O)[C@@]2(O)COC(=O)c2c(C)cccc2O)c1 [PACTAMYCIN],70,500,240,> 1000,,
18.5,64,> 128,32,64,> 128,14.6,> 128,13.9,C[C@H](O)[C@]1(NC(=O)N(C)C)[C@@H](N)[C@H](Nc2ccccc2)[C@](O)(CO)[C@]1(C)O,810,> 1000,> 1000,> 1000,,
2.5,2,64,4,8,128,< 2.5,128,< 2.5,CC(=O)c1cccc(N[C@H]2[C@H](N)[C@@](NC(=O)N(C)C)([C@H](C)O)[C@@](C)(O)[C@@]2(O)CO)c1,70,260,310,> 1000,,
< 2.5,2,64,16,128,> 128,6.7,64,3.5,C[C@H](O)[C@]1(NC(=O)N(C)C)[C@@H](N)[C@H](Nc2cccc(C(F)(F)F)c2)[C@](O)(CO)[C@]1(C)O,100,380,750,> 1000,,42
